Data from ChEMBL document CHEMBL3297715, “Potent cytotoxic arylnaphthalene lignan lactones from Phyllanthus poilanei” (J Nat Prod, 2014).
The source made the active and inactive calls. The calls are words filed in the database; no cut-off is given here.

How the values were obtained:
HT-29 [1] = experiment: Cytotoxicity against human HT-29 cells; format: functional, cell-based
In short: (§1)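 Paired cancer (HT-29 colon) and normal (CCD-112CoN colon) human cell lines, same screening method for both. Paclitaxel and etoposide as positive controls. IC50 from nonlinear regression. Triplicate measurements, representative of two independent experiments.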

HT-29 [2] = experiment: Induction of apoptosis in human HT-29 cells assessed as early apoptotic cells at 1 uM after 72 hrs by flow cytometry (reference value: 3.93%); format: functional
HT-29 [3] = experiment: Induction of apoptosis in human HT-29 cells assessed as late apoptotic cells at 1 uM after 72 hrs by flow cytometry (reference value: 8.60%); format: functional
HT-29 [4] = experiment: Induction of apoptosis in human HT-29 cells assessed as early apoptotic cells at 5 uM after 72 hrs by flow cytometry (reference value: 3.93%); format: functional
HT-29 [5] = experiment: Induction of apoptosis in human HT-29 cells assessed as late apoptotic cells at 5 uM after 72 hrs by flow cytometry (reference value: 8.60%); format: functional
HT-29 [6] = experiment: Induction of apoptosis in human HT-29 cells assessed as caspase-3 activation by measuring cleaved caspase-3 level at 1 to 10 uM after 24 hrs by western blot analysis; format: functional, cell-based
In short: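 HT-29 cells exposed 24 h to a range of concentrations. Lysed in NP-40/HEPES pH 7.5/0.5 M NaCl buffer with protease and phosphatase inhibitors. Resolved on 4–15% SDS-PAGE and immunoblotted with rabbit monoclonal cleaved caspase-3 (Asp175) antibody. Representative of three independent experiments.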

[7] = Cytotoxicity against human CCD-112CoN cells; format: cell-based; in short: as §1
[8] = biological target: DNA topoisomerase 2-alpha (Homo sapiens) (UniProt P11388); experiment: Inhibition of topoisomerase 2-alpha (unknown origin)-mediated relaxation of supercoiled pBR322 DNA at 100 uM by ethidium bromide staining based agarose gel electrophoresis
HT-29 [9] = experiment: Antitumor activity against human HT-29 cells xenografted in immunodeficient NCr nu/nu mouse assessed as inhibition of cell growth at 10 to 20 mg/kg, ip qd for 4 days administered from day 3 to day 6 post-implantation measured on day 7; format: functional, organism-based
In short: (§2)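 HT-29 human colon cancer cells in hollow fibres implanted in 8–9-week-old NCr nu/nu mice. Drug in DMSO/Cremophor, diluted with water to 13% DMSO and 25% Cremophor. Doses 5.0–20.0 mg/kg ip once daily for 4 days (days 3–6); vehicle control; paclitaxel 5 mg/kg. Fibres retrieved day 7. Modified MTT net growth (day 7 minus day 0) relative to vehicle; n=3 treated; Student's t test.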

HT-29 [10] = experiment: Antitumor activity against human HT-29 cells xenografted in immunodeficient NCr nu/nu mouse assessed as inhibition of cell growth at 5 mg/kg, ip qd for 4 days administered from day 3 to day 6 post-implantation measured on day 7; format: functional, organism-based; parameters: dose 5 mg/kg; in short: as §2
HT-29 [11] = experiment: Antitumor activity against human HT-29 cells xenografted in ip dosed immunodeficient NCr nu/nu mouse assessed as inhibition of cell growth administered qd for 4 days from day 3 to day 6 post-implantation measured on day 7; format: functional, organism-based; in short: as §2
Mus musculus = experiment: Toxicity in immunodeficient NCr nu/nu mouse xenografted with human HT-29 cells at 5 to 20 mg/kg, ip qd for 4 days administered from day 3 to day 6 post-implantation; format: organism-based; parameters: dose 5-20 mg/kg, route intraperitoneal; settings: in vivo, 96 h
In short: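 NCr nu/nu mice bearing hollow-fibre HT-29 implants. Dosed ip once daily for 4 days at 5.0–20.0 mg/kg in 13% DMSO/25% Cremophor/water. Body weight recorded daily and signs of toxicity observed until sacrifice on day 7.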

Sequence of DNA topoisomerase 2-alpha (Homo sapiens) (P11388 whole entry): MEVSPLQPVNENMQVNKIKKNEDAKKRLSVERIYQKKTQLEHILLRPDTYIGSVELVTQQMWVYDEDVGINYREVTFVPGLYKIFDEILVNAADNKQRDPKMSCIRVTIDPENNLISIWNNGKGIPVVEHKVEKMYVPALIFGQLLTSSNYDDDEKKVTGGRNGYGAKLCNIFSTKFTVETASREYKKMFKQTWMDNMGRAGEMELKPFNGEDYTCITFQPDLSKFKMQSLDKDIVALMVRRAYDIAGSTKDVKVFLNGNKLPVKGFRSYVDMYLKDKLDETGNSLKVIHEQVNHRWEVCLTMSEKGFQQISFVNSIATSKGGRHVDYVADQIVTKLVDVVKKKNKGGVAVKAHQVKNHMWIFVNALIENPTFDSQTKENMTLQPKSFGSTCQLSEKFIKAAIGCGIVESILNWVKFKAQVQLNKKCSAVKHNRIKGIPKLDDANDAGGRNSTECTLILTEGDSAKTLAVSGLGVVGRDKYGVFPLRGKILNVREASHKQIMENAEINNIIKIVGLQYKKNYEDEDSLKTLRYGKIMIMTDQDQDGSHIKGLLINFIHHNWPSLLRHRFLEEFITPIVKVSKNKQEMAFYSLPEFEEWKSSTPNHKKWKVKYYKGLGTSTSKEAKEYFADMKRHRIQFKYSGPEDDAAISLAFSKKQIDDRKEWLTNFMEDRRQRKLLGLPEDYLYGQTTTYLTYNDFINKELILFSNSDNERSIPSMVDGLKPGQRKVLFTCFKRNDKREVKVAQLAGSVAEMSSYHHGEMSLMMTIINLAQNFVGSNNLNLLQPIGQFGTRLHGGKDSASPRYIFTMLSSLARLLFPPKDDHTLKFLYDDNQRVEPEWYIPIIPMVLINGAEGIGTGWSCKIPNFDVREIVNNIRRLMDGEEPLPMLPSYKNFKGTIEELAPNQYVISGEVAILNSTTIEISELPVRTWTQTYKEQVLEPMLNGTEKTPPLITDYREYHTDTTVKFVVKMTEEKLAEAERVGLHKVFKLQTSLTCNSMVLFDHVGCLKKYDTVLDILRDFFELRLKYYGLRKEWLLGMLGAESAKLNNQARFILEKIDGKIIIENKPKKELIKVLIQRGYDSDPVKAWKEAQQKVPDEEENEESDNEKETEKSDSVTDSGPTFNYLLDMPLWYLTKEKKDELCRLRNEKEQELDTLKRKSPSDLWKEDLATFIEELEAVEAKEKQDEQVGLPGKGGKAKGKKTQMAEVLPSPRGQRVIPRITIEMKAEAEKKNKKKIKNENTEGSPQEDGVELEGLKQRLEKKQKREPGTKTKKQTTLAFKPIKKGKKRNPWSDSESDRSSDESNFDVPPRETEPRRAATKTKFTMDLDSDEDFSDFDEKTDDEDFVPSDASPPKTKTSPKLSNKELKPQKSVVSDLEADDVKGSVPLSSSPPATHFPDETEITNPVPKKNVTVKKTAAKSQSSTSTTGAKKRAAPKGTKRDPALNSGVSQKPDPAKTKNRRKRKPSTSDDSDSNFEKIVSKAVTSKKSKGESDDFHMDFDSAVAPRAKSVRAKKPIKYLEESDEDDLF

| SMILES | IC50 (HT-29 [1]) | IC50 [7] | inhibition [8] | also measured |
| --- | --- | --- | --- | --- |
| COc1cc2c(O[C@@H]3OC[C@H](OC(C)=O)[C@H](O)[C@H]3O)c3c(c(-c4ccc5c(c4)OCO5)c2cc1OC)C(=O)OC3 | 1.8 µM | – | – | – |
| COc1cc([C@@H]2c3cc4c(cc3[C@@H](O[C@@H]3O[C@@H]5CO[C@@H](C)O[C@H]5[C@H](O)[C@H]3O)[C@H]3COC(=O)[C@H]23)OCO4)cc(OC)c1O [ETOPOSIDE] | – | – | – | Activity (HT-29 [2]): 12.9%; Activity (HT-29 [3]): 19.8%; Activity (HT-29 [4]): 12.5%; Activity (HT-29 [5]): 25.3%; Activity (HT-29 [6]): inactive |
| COc1cc2c(O[C@@H]3OC[C@H](O)[C@H](OC(C)=O)[C@H]3O)c3c(c(-c4ccc5c(c4)OCO5)c2cc1OC)C(=O)OC3 | 1.8 µM | – | – | – |
| COc1cc2c(O[C@@H]3OC[C@H](O)[C@H](O)[C@H]3O)c3c(c(-c4ccc5c(c4)OCO5)c2cc1OC)C(=O)OC3 [ACUTISSIMALIGNAN A] | 3.2 µM | > 100 µM | inactive | – |
| COc1cc2c(O[C@@H]3O[C@H](CO)[C@@H](O)[C@H](O)[C@H]3O)c3c(c(-c4ccc5c(c4)OCO5)c2cc1OC)C(=O)OC3 | > 10 µM | – | – | – |
| COc1cc2c(O[C@@H]3OC[C@H](OC(C)=O)[C@H](OC(C)=O)[C@H]3O)c3c(c(-c4ccc5c(c4)OCO5)c2cc1OC)C(=O)OC3 | 0.17 µM | > 100 µM | inactive | inhibition (HT-29 [9]): Active; inhibition (HT-29 [10]): inactive; Activity (HT-29 [2]): 28.2%; inhibition (HT-29 [11]): Dose-dependent effect; Activity (Mus musculus): Non-toxic; Activity (HT-29 [3]): 27.3%; Activity (HT-29 [4]): 30.3%; Activity (HT-29 [5]): 38%; Activity (HT-29 [6]): Active |
| COc1cc2c(O)c3c(c(-c4ccc5c(c4)OCO5)c2cc1OC)C(=O)OC3 [DIPHYLLIN] | 7.6 µM | – | – | – |
| COc1cc2c(OC)c3c(c(-c4ccc5c(c4)OCO5)c2cc1OC)C(=O)OC3 [JUSTICIDIN A] | > 10 µM | – | – | – |
| COc1cc2c(O[C@@H]3OC[C@H](OC(C)=O)[C@H](OC(C)=O)[C@H]3OC(C)=O)c3c(c(-c4ccc5c(c4)OCO5)c2cc1OC)C(=O)OC3 | 0.11 µM | – | inactive | – |
| CC(=O)O[C@H]1C(=O)[C@@]2(C)[C@H]([C@H](OC(=O)c3ccccc3)[C@]3(O)C[C@H](OC(=O)[C@H](O)[C@@H](NC(=O)c4ccccc4)c4ccccc4)C(C)=C1C3(C)C)[C@]1(OC(C)=O)CO[C@@H]1C[C@@H]2O [PACLITAXEL] | – | 23 µM | – | – |
